Test [1] is described as follows: nonspecific flux increase, KCNQ1-free cells – parental CHO cells, counter-screen for KCNQ1 potentiator project (AID 493006;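 active = duplicate-averaged activation above buffer control mean plus 5 SD of those controls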). The note with it: parental CHO-K1 cells, FluxOR thallium flux, at 10 µM; stronger effect = higher value. A digest of the protocol: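 Test system: parental CHO-K1 cells, FluxOR dye-loaded / Probe or stimulus: potassium plus thallium depolarizing stimulus, 5x stock 12.5 mM K2SO4, Tl2SO4 / Timing: overnight 37 °C plating, 90 min dye, 20 min dark compound / Measured by: kinetic thallium-flux fluorescence / Read-out: max-minus-min fluorescence over baseline, percent of buffer-to-R-L3 span / Benchmarks: buffer and R-L3 controls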
On the technique in general: Counterscreens check selectivity or assay interference.

Test [2] deals with Potassium voltage-gated channel subfamily KQT member 1 (Homo sapiens) (UniProt P51787). In words: enhancement of KCNQ1 channel thallium flux – FluxOR thallium flux, CHO cells, duplicates, confirmation (AID 493007;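 active = potentiation averaged over duplicate wells exceeding buffer-only control mean by more than 3 SD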;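 as to outcome: cells depolarized by a potassium plus thallium sulfate stimulus after compound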;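 as to potentiation: 0% = buffer-only wells and 100% = R-L3 activator control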). The following applies: KCNQ1 cell line, FluxOR thallium flux fluorescence, at 10 µM; stronger effect = higher value, % of reference activator effect, buffer zero. In outline:
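Assay system: CHO cells carrying KCNQ1 | Controls: Buffer and R-L3 controls | Schedule: FluxOR dye loading 90 min, compound exposure 20 min, room temperature | Read-out: Baseline-normalized fluorescence change, percent of buffer-to-R-L3 range | Replicates: Each compound tested in duplicate | Technique: Kinetic thallium influx fluorescence with FluxOR dye, 10 s baseline, 110 s post-stimulus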

Test [3] deals with Potassium voltage-gated channel subfamily KQT member 2 (Rattus norvegicus) (UniProt O88943). The test is described as follows: KCNQ2 thallium flux enhancement – KCNQ2-CHO-K1 cells, selectivity assay for KCNQ1 potentiator project (AID 493009).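 Also: assay conditions were tuned for KCNQ1 rather than KCNQ2 modulators.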 The note with it: FluxOR thallium flux fluorescence, at 10 µM; stronger effect = higher value, scaled: buffer 0, activator control 100.
The target of test [4] is Potassium voltage-gated channel subfamily KQT member 1 (Homo sapiens) (UniProt P51787). The test is described as follows: KCNQ1 activators by electrophysiology – IonWorks patch clamp, KCNQ1-CHO cells, orthogonal assay for KCNQ1 potentiator project, confirmation (AID 493184;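 active = current rise at least 3 SD above the untreated control mean in each of two repeat wells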). The note with it: automated patch clamp current, at 10 µM; stronger effect = higher value. A digest of the protocol: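 Material: KCNQ1-expressing CHO cells; doses: 10 µM final, single point; probe or stimulus: voltage step from -90 mV holding to +40 mV, 2,000 ms; signal: automated voltage clamp, amphotericin B perforated patch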
(In general: The patch-clamp technique gives a direct electrical read-out from membranes.)

In PubChem BioAssay one finds outcome, activation and potentiation data, which are given here for 30 compounds.

Calls of active or inactive are those of the source.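 The calls were made as follows, unless noted: active = mean duplicate potentiation above the buffer control mean plus 5 SD of buffer wells; inactive = the rest.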

Sequence of Potassium voltage-gated channel subfamily KQT member 2 (Rattus norvegicus) (O88943 whole entry, looked up): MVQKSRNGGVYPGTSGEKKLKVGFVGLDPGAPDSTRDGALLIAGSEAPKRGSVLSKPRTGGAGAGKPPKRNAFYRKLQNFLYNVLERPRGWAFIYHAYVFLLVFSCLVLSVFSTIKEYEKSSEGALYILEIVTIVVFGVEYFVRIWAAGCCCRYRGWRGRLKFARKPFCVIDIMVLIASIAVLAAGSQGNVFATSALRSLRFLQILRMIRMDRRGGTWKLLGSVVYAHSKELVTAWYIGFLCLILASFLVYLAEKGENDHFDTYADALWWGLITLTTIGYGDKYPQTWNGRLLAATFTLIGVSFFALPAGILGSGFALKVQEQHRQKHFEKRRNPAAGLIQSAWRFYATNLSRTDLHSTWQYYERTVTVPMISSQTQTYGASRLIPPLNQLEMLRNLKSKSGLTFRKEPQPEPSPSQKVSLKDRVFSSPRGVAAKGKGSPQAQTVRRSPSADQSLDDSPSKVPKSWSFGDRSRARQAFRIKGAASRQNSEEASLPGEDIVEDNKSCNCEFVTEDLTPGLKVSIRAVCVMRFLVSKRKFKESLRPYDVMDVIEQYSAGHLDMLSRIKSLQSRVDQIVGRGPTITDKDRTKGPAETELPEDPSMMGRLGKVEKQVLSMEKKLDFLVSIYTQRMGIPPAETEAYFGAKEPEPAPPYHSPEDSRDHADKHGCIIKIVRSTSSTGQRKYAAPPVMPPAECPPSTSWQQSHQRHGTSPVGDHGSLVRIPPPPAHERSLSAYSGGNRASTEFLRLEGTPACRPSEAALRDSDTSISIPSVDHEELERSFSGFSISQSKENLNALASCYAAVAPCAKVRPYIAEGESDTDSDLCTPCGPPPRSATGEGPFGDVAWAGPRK
Sequence of Potassium voltage-gated channel subfamily KQT member 1 (Homo sapiens) (P51787 whole entry, looked up): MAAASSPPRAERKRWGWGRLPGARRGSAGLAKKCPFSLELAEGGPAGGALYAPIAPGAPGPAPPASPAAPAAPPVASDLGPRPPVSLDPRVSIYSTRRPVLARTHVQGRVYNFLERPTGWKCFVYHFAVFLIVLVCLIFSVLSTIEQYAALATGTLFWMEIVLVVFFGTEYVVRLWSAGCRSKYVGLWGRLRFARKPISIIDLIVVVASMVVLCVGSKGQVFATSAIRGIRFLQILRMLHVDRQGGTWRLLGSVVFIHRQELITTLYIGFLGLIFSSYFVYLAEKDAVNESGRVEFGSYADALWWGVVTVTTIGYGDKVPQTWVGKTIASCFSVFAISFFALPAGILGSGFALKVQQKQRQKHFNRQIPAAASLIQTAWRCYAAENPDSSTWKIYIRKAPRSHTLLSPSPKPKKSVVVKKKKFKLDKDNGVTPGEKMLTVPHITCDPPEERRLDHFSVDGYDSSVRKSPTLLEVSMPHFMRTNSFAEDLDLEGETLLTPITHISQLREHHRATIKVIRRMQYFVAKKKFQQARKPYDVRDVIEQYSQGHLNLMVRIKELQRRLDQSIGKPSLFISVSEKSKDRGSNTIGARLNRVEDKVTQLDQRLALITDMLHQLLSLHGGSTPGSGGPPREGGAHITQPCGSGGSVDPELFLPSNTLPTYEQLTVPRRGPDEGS

In the case of `CC(NC(=O)c1ccncc1)C(C)(C)C` (stereo not given), the result in test [1], in test [2], in test [3] and in test [4] was inactive.
As for `Cc1ccccc1OCc1nnc(SCCN2CCCC2)n1-c1ccccc1`, the result in test [1], in test [2], in test [3] and in test [4] was inactive.
Consider `COC(=O)c1sc(NC(=S)NC(=O)c2ccc(C)cc2)nc1C`, for which the activation in test [1] is 172% (active). For the same compound, the potentiation in test [2] was 50.5% (active); in test [3], 188% (active). The result in test [4] was inactive.
As to `O=C1c2cccc3cccc(c23)C(=O)C1(O)O`, the result in test [1], in test [2], in test [3] and in test [4] was inactive.
Take `O=C(NC(=S)Nc1cccnc1)c1cc2ccccc2o1`: the activation in test [1] is 184% (active). The potentiation in test [2] was 35% (active); in test [3], 182% (active). Also, in test [4], the outcome was inactive.
With `O=C(O)c1ccc2c(c1)C(=O)N(Cc1ccccc1)C2=O`, the result in test [1], in test [2], in test [3] and in test [4] was inactive.
With `Cc1[nH]n(-c2ccc(F)cc2)c(=O)c1/C=N/c1sc2c(c1C#N)CCCC2`, the activation in test [1] was 276% (active). The values for the potentiation in test [2] and in test [3] were 85.5% (active) and 246% (active), respectively. Also, the outcome in test [4] was inactive.
Consider `COc1cc(S(=O)(=O)Nc2cccnc2)ccc1Cl`, for which the activation in test [1] is 200% (active). In addition, the potentiation in test [2] is 64% (active); in test [3], 212% (active). In addition, the result in test [4] was inactive.
Regarding `Cc1ccccc1C(=O)NCc1ccncc1`, the result in test [1], in test [2], in test [3] and in test [4] was inactive.
For `CCCCN(CCCC)C(=S)NC(=O)c1ccccc1Cl`, in test [1], the activation is 556% (active). Also, the potentiation was 238% (active) in test [2] and 542% (active) in test [3]. In addition, the result in test [4] was inactive.
In the case of `Oc1c(Br)cc(Br)cc1C=Nc1ccc2c(c1)OCO2`, the activation in test [1] is 172% (active). The outcome in test [2], in test [3] and in test [4] was inactive.
On to `CCn1c(=S)[nH]c2c(c1=O)C(C)(C)Cc1ccccc1-2`, for which the activation in test [1] was 150% (active). For the same compound, the result in test [2], in test [3] and in test [4] was inactive.
For the compound `Cc1ccc2nc(NC(=S)NC(=O)c3cccs3)sc2c1`, the activation in test [1] is 168% (active). The potentiation in test [2] is 66% (active); in test [3] it was 158% (active). In addition, in test [4], the outcome was inactive.
Turning to `Cc1ccc(NC(=S)N/N=C2/CCCCc3ccccc32)cc1`, the activation in test [1] is 274% (active). Besides, the potentiation in test [2] was 324% (active); in test [3], 484% (active). Moreover, the outcome in test [4] was inactive.
On to `CCc1ccc(OCC(=O)Nc2ccc(S(=O)(=O)N3CCOCC3)cc2)cc1`, for which the outcome in test [1], in test [2], in test [3] and in test [4] was inactive.
In the case of `O=c1c2ccc(Cl)cc2nc(-c2cccc(C(F)(F)F)c2)n1O`, the activation in test [1] was 722% (active). Besides, the potentiation is 230% (active) in test [2] and 756% (active) in test [3]. Besides, the result in test [4] was inactive.
Regarding `Cc1nn(CC2CC2)c(=O)n1-c1ccc(F)cc1`, the outcome in test [1], in test [2], in test [3] and in test [4] was inactive.
On to `CCOC(=O)c1ccc(NC(=S)N2CCSC2c2ccc(Br)cc2)cc1` (stereo not given), for which the result in test [1], in test [2], in test [3] and in test [4] was inactive.
For `C=CCN1C(=O)C(CC(=O)NCC)SC1=Nc1ccc(S(N)(=O)=O)cc1` (stereo not given), the outcome in test [1], in test [2], in test [3] and in test [4] was inactive.
Consider `O=C1CCC(C(=O)N2CCSCC2)CN1Cc1cccc(C(F)(F)F)c1` (stereo not given), for which the result in test [1], in test [2], in test [3] and in test [4] was inactive.
Regarding `CCC1(c2ccc(Cl)cc2)NC(=S)N(c2ccccc2)N1` (stereo not given), the activation in test [1] was 405% (active). In addition, the potentiation in test [2] was 150% (active); in test [3], 375% (active). Besides, the outcome in test [4] was inactive.
`CCC1Oc2ccc(C)cc2N(CC(=O)N(Cc2ccc(C)o2)C2CC(C)(C)NC(C)(C)C2)C1=O` (stereo not given): in test [1], the activation was 152% (active). The figures for the potentiation in test [2] and in test [3] were 63.5% (active) and 166% (active), respectively. The outcome in test [4] was inactive.
For the compound `CC(Oc1ccccc1F)C(=O)/C=C/N(C)C` (stereo not given), the result in test [1], in test [2], in test [3] and in test [4] was inactive.
Consider `COc1cccc(C=O)c1OCCCOc1cccc2cccnc12`, for which the outcome in test [1], in test [2], in test [3] and in test [4] was inactive.
For the compound `Fc1cccc(/C=N/NC(=S)Nc2ccccc2Cl)c1`, the result in test [1] and in test [4] was inactive. Also, the potentiation in test [2] is 41.5% (active); in test [3], 158% (active).
For the compound `O=C(NN=C1CCCCCC1)c1cc(-c2ccccc2)nc2ccccc12`, the result in test [1], in test [2], in test [3] and in test [4] was inactive.
Turning to `COCCN(CCOC)Cc1cc(=O)oc2cc3c(cc12)CCC3`, in test [1], the activation is 145% (active). Besides, the potentiation in test [2] was 45.5% (active). Further, the result in test [3] and in test [4] was inactive.
With `CCOC(=O)c1cnc2c(C(=O)OC)cccc2c1NCCN1CCOCC1`, the result in test [1], in test [2], in test [3] and in test [4] was inactive.
For the compound `Cc1ccc(S(=O)(=O)N(C)c2nc3ccccc3[nH]c2=S)cc1`, the result in test [1] and in test [4] was inactive. Besides, the potentiation is 42.5% (active) in test [2] and 197% (active) in test [3].
For `Cc1ccccc1NS(=O)(=O)c1ccc2[nH]cc(C(=O)N(C)Cc3ccco3)c(=O)c2c1`, the result in test [1], in test [3] and in test [4] was inactive. In test [2], the potentiation was 44% (active).
